Format in all cases: cell-based
The nature of assay [1]: Cytotoxicity against human SMMC7721 cells after 48 hrs. Conditions: SMMC-7721, 48 h. A digest of the protocol: (§1)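 SRB assay. Exponentially growing cells were seeded at 5 × 10^3 per well and incubated 24 h, then exposed 48 h to 5-6 concentrations per run, with vincristine sulfate as positive control. Extracted dye absorbance was read at 515 nm. Percent survival was calculated against untreated cells set at 100%. Done in triplicate.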

For the next assay, the system named is HL-60. In words: Cytotoxicity against human HL60 cells after 48 hrs. The note with it: HL-60, 48 h. The essentials: as §1
The nature of assay [2]: Cytotoxicity against human L02 cells after 48 hrs. Conditions: L02, 48 h. The essentials:
as §1

≈ marks a conversion by molar mass, not a printed value. A value given as a limit tells only on which side of the number the result lay.

Consider `C=C1C(=O)O[C@H]2[C@H]1[C@@H](OC(=O)/C(C)=C\C)C(=O)[C@H](C)CCC[C@](C)(O)[C@@H]2OC(=O)C(C)C`, for which the values for the half-maximal inhibitory concentration (IC50) (in assay [1]; in the assay with HL-60; in assay [2]) were 46.3 µg/mL (≈ 103 µM), 3.4 µg/mL (≈ 7.55 µM) and 72.4 µg/mL (≈ 161 µM), respectively.
As to `C=C1C(=O)O[C@H]2[C@H]1[C@@H](OC(=O)C(C)C)[C@H](O)[C@H](C)CCC(=O)[C@](C)(O)[C@@H]2OC(=O)C(C)C`, the IC50 stood at 33.5 µg/mL (≈ 73.7 µM) in assay [1], 3.2 µg/mL (≈ 7.04 µM) in the assay on HL-60 and 42.3 µg/mL (≈ 93.1 µM) in assay [2].
In the same order, the values of `CC(=O)OC/C(=C\CC/C(C)=C/CO)CCC[C@H](C)[C@H](O)CC=C(C)C` are over 100 µg/mL, over 100 µg/mL and over 100 µg/mL.
`C=C1C(=O)O[C@H]2[C@H]1[C@@H](O)[C@H](OC(=O)CC(C)C)[C@H](C)CCC(=O)[C@](C)(O)[C@@H]2OC(=O)C(C)CC` (stereo not given in full): the figures for the concentration for half-maximal inhibition (IC50) (in assay [1]; in the assay with HL-60; in assay [2]) were 29.7 µg/mL (≈ 61.5 µM), 10.3 µg/mL (≈ 21.3 µM) and 57.5 µg/mL (≈ 119 µM), respectively.
As to `CC(C)=CC[C@@H](O)[C@@H](C)CCC/C(C)=C/CC/C(C)=C/CO`, the IC50 is over 100 µg/mL in assay [1], 42.4 µg/mL (≈ 137 µM) in the assay on HL-60 and over 100 µg/mL in assay [2].
`CC(=O)OC/C=C(\C)CC/C=C(/CCC[C@H](C)[C@H](O)CC=C(C)C)COC(C)=O`: the values for the IC50 (in assay [1]; with HL-60; in assay [2]) were 12.5 µg/mL (≈ 30.6 µM), 20.2 µg/mL (≈ 49.4 µM) and 31.3 µg/mL (≈ 76.6 µM), respectively.
In the case of `C=C1C(=O)O[C@H]2[C@H]1[C@@H](O)[C@H](OC(=O)CC(C)C)[C@H](C)CCC(=O)[C@](C)(O)[C@@H]2OC(=O)C(C)C`, the results for the IC50 (in assay [1]; with HL-60; in assay [2]) were 44.8 µg/mL (≈ 95.6 µM), 1.7 µg/mL (≈ 3.63 µM) and 23.1 µg/mL (≈ 49.3 µM), respectively.
For `C=C1C(=O)O[C@H]2[C@H]1[C@@H](OC(=O)C(C)C)C(=O)[C@H](C)CCC[C@](C)(O)[C@@H]2OC(=O)C(C)C` [INCASPITOLIDE A], the IC50 was determined as 97.1 µg/mL (≈ 221 µM) in assay [1], 11.8 µg/mL (≈ 26.9 µM) with HL-60 and 86.4 µg/mL (≈ 197 µM) in assay [2].
In the same order, the values of `C=C1C(=O)O[C@H]2[C@H]1[C@@H](O)[C@H](OC(=O)C(C)C)[C@H](C)CCC(=O)[C@](C)(O)[C@@H]2OC(=O)C(C)C` [INCASPITOLIDE D] are 62.5 µg/mL (≈ 138 µM), 14.3 µg/mL (≈ 31.5 µM) and 95.7 µg/mL (≈ 211 µM).
As for `CC[C@]1(O)C[C@H]2CN(CCc3c([nH]c4ccccc34)[C@@](C(=O)OC)(c3cc4c(cc3OC)N(C=O)[C@H]3[C@@](O)(C(=O)OC)[C@H](OC(C)=O)[C@]5(CC)C=CCN6CC[C@]43[C@@H]65)C2)C1.O=S(=O)(O)O` [VINCRISTINE SULFATE], the figures for the IC50 (in assay [1]; in the assay on HL-60; in assay [2]) were 26.7 µg/mL, 11.2 µg/mL and 28.4 µg/mL, respectively.
